Laboratory results: ChEMBL document CHEMBL3593164, “Rational Design and Synthesis of Thioridazine Analogues as Enhancers of the Antituberculosis Therapy” (J Med Chem, 2015)

Experiments:
[1] = system: Mycobacterium tuberculosis; test: Inhibition of multidrug resistance efflux pump in Mycobacterium tuberculosis H37Rv assessed as rifampin MIC at 1.88 ug/ml after 7 days by two-dimensional broth microdilution checkerboard assay; details: 168 h
Method in brief: (§1)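 M. tuberculosis H37Rv ATCC27294. MICs of INH, RIF, AMK, OFX and EtBr were determined alone and with sub-inhibitory concentrations of test compound by two-dimensional broth microdilution checkerboard. Where a compound's MIC was not determinable, the highest concentration still allowing growth was taken as ½ MIC. FIC = MIC in combination / MIC alone. FIC ≤0.25 was scored as synergism and ≥2 as antagonism.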

[2] = system: Mycobacterium tuberculosis; test: Inhibition of multidrug resistance efflux pump in Mycobacterium tuberculosis H37Rv assessed as reduction in isoniazid MIC at 7.5 ug/ml after 7 days by two-dimensional broth microdilution checkerboard assay
Method in brief: (§2)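 M. tuberculosis H37Rv two-dimensional broth microdilution checkerboard. MICs of INH, RIF, AMK, OFX or EtBr were determined without and with graded sub-inhibitory compound concentrations, starting at ½ MIC. Where MIC was undeterminable, the highest concentration still permitting growth was taken as ½ MIC. FIC = MIC of antibacterial in combination / MIC alone. FIC ≤0.25 was scored as synergism and ≥2 as antagonism.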

[3] = system: Mycobacterium tuberculosis; test: Inhibition of multidrug resistance efflux pump in Mycobacterium tuberculosis H37Rv assessed as ethidium bromide MIC at 0.94 ug/ml after 7 days by two-dimensional broth microdilution checkerboard assay; details: 168 h; method in brief: as §1
[4] = system: Mycobacterium tuberculosis; test: Inhibition of multidrug resistance efflux pump in Mycobacterium tuberculosis H37Rv assessed as amikacin MIC at 0.94 ug/ml after 7 days by two-dimensional broth microdilution checkerboard assay; details: 168 h; method in brief: as §1
[5] = system: Mycobacterium tuberculosis; test: Inhibition of multidrug resistance efflux pump in Mycobacterium tuberculosis H37Rv assessed as amikacin MIC at 3.75 ug/ml after 7 days by two-dimensional broth microdilution checkerboard assay; details: 168 h; method in brief: as §1
[6] = system: Mycobacterium tuberculosis; test: Inhibition of multidrug resistance efflux pump in Mycobacterium tuberculosis H37Rv assessed as ethidium bromide MIC at 0.23 ug/ml after 7 days by two-dimensional broth microdilution checkerboard assay; details: 168 h; method in brief: as §1
[7] = system: Mycobacterium tuberculosis; test: Inhibition of multidrug resistance efflux pump in Mycobacterium tuberculosis H37Rv assessed as amikacin MIC at 7.5 ug/ml after 7 days by two-dimensional broth microdilution checkerboard assay; details: 168 h; method in brief: as §2
[8] = system: Mycobacterium tuberculosis; test: Inhibition of multidrug resistance efflux pump in Mycobacterium tuberculosis H37Rv assessed as isoniazid MIC at 0.94 ug/ml after 7 days by two-dimensional broth microdilution checkerboard assay; details: 168 h; method in brief: as §1
[9] = system: Mycobacterium tuberculosis; test: Inhibition of multidrug resistance efflux pump in Mycobacterium tuberculosis H37Rv assessed as rifampin MIC at 0.47 ug/ml after 7 days by two-dimensional broth microdilution checkerboard assay; details: 168 h; method in brief: as §1
[10] = system: Mycobacterium tuberculosis; test: Inhibition of multidrug resistance efflux pump in Mycobacterium tuberculosis H37Rv assessed as isoniazid MIC at 3.75 ug/ml after 7 days by two-dimensional broth microdilution checkerboard assay; details: 168 h; method in brief: as §2
[11] = system: Mycobacterium tuberculosis; test: Inhibition of multidrug resistance efflux pump in Mycobacterium tuberculosis H37Rv assessed as reduction in ethidium bromide MIC at 3.75 ug/ml after 7 days by two-dimensional broth microdilution checkerboard assay; method in brief: as §2
[12] = system: Mycobacterium tuberculosis; test: Inhibition of multidrug resistance efflux pump in Mycobacterium tuberculosis H37Rv assessed as reduction in amikacin MIC at 64 ug/ml after 7 days by two-dimensional broth microdilution checkerboard assay; method in brief: as §2
[13] = system: Mycobacterium tuberculosis; test: Inhibition of multidrug resistance efflux pump in Mycobacterium tuberculosis H37Rv assessed as amikacin MIC at 32 ug/ml after 7 days by two-dimensional broth microdilution checkerboard assay; details: 168 h
[14] = system: Mycobacterium tuberculosis; test: Inhibition of multidrug resistance efflux pump in Mycobacterium tuberculosis H37Rv assessed as ofloxacin MIC at 2 ug/ml after 7 days by two-dimensional broth microdilution checkerboard assay; details: 168 h
[15] = system: Mycobacterium tuberculosis; test: Inhibition of multidrug resistance efflux pump in Mycobacterium tuberculosis H37Rv assessed as ofloxacin MIC at 8 ug/ml after 7 days by two-dimensional broth microdilution checkerboard assay; details: 168 h
[16] = system: Mycobacterium tuberculosis; test: Inhibition of multidrug resistance efflux pump in Mycobacterium tuberculosis H37Rv assessed as isoniazid MIC at 2 ug/ml after 7 days by two-dimensional broth microdilution checkerboard assay; details: 168 h
[17] = system: Mycobacterium tuberculosis; test: Inhibition of multidrug resistance efflux pump in Mycobacterium tuberculosis H37Rv assessed as rifampin MIC at 32 ug/ml after 7 days by two-dimensional broth microdilution checkerboard assay; details: 168 h
[18] = system: Mycobacterium tuberculosis; test: Inhibition of multidrug resistance efflux pump in Mycobacterium tuberculosis H37Rv assessed as reduction in ethidium bromide MIC at 64 ug/ml after 7 days by two-dimensional broth microdilution checkerboard assay
[19] = system: Mycobacterium tuberculosis; test: Inhibition of multidrug resistance efflux pump in Mycobacterium tuberculosis H37Rv assessed as reduction in ofloxacin MIC at 64 ug/ml after 7 days by two-dimensional broth microdilution checkerboard assay; method in brief: as §2
[20] = system: Mycobacterium tuberculosis; test: Inhibition of multidrug resistance efflux pump in Mycobacterium tuberculosis H37Rv assessed as reduction in ethidium bromide MIC at 256 ug/ml after 7 days by two-dimensional broth microdilution checkerboard assay; method in brief: as §2
[21] = system: Mycobacterium tuberculosis H37Rv; test: Ratio of thioridazine to compound for Inhibition of multidrug resistance efflux pump in Mycobacterium tuberculosis H37Rv using ethidium bromide as substrate assessed as relative final fluorescence at 1/2 MIC by real-time fluorometry
Method in brief: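 H37Rv cells were loaded with EtBr at 0.5 µg/mL with test compound at ½ MIC. Where the MIC exceeded the testable range, the last determinable concentration was taken as ½ MIC. EtBr retention was followed by real-time fluorometry and expressed as relative final fluorescence (RFF), with verapamil and thioridazine as controls.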

[22] = system: Mycobacterium tuberculosis; test: Inhibition of multidrug resistance efflux pump in Mycobacterium tuberculosis H37Rv assessed as ethidium bromide MIC at 256 ug/ml after 7 days by two-dimensional broth microdilution checkerboard assay; details: 168 h
[23] = system: Mycobacterium tuberculosis; test: Inhibition of multidrug resistance efflux pump in Mycobacterium tuberculosis H37Rv assessed as reduction in rifampin MIC at 128 ug/ml after 7 days by two-dimensional broth microdilution checkerboard assay
[24] = system: Mycobacterium tuberculosis; test: Inhibition of multidrug resistance efflux pump in Mycobacterium tuberculosis H37Rv assessed as reduction in rifampin MIC at 16 ug/ml after 7 days by two-dimensional broth microdilution checkerboard assay; method in brief: as §2
[25] = system: Mycobacterium tuberculosis; test: Inhibition of multidrug resistance efflux pump in Mycobacterium tuberculosis H37Rv assessed as amikacin MIC at 256 ug/ml after 7 days by two-dimensional broth microdilution checkerboard assay; details: 168 h; method in brief: as §2
[26] = system: Mycobacterium tuberculosis; test: Inhibition of multidrug resistance efflux pump in Mycobacterium tuberculosis H37Rv assessed as reduction in isoniazid MIC at 256 ug/ml after 7 days by two-dimensional broth microdilution checkerboard assay; method in brief: as §2
[27] = system: Mycobacterium tuberculosis; test: Inhibition of multidrug resistance efflux pump in Mycobacterium tuberculosis H37Rv assessed as reduction in amikacin MIC at 256 ug/ml after 7 days by two-dimensional broth microdilution checkerboard assay; method in brief: as §2
[28] = system: Mycobacterium tuberculosis; test: Inhibition of multidrug resistance efflux pump in Mycobacterium tuberculosis H37Rv assessed as reduction in rifampin MIC at 8 ug/ml after 7 days by two-dimensional broth microdilution checkerboard assay; method in brief: as §2
[29] = system: Mycobacterium tuberculosis; test: Inhibition of multidrug resistance efflux pump in Mycobacterium tuberculosis H37Rv assessed as reduction in ofloxacin MIC at 256 ug/ml after 7 days by two-dimensional broth microdilution checkerboard assay; method in brief: as §2

Structure (SMILES) | fold change (FC) [12] | MIC [13] [mg/L] | MIC [15] [mg/L] | MIC [17] [mg/L] | fold change (FC) [18] | fold change (FC) [19] | fold change (FC) [20] | Ratio IC50 [21] | MIC [22] [mg/L] | fold change (FC) [23] | fold change (FC) [24] | MIC [25] [mg/L] | fold change (FC) [26] | fold change (FC) [27] | fold change (FC) [28] | fold change (FC) [29] | other results
CSc1ccc2c(c1)N(CCC1CCCCN1C)c1ccccc1S2 (centres undefined) [THIORIDAZINE] |  |  |  |  |  |  |  |  |  |  |  |  |  |  |  |  | MIC [1]: 1 mg/L; fold change (FC) [2]: >128; MIC [3]: 6.25 mg/L; MIC [4]: 1 mg/L; MIC [5]: 1 mg/L; MIC [6]: 6.25 mg/L; MIC [7]: < 0.0156 mg/L; MIC [8]: 0.1 mg/L; MIC [9]: 1 mg/L; MIC [10]: 0.05 mg/L; fold change (FC) [11]: 4
CN1CCCCC1CCn1c2ccccc2c2ccccc21 (racemic) | >128 | 0.625 | 1 | 0.0625 | >64 | >128 |  |  |  |  |  |  |  |  |  |  | MIC [14]: 1 mg/L; MIC [16]: 0.1 mg/L
CN1CCCCC1CCn1ccc2ccc(Br)cc21 (racemic) | >128 | 1 | 1 | 0.0312 | 8 | >128 | >164 | 2 | < 0.195 | >164 | 16 | < 0.0156 | >128 | >128 | 4 | >128 | 
COc1ccc(N(CCC2CCCCN2C)C(C)C)cc1OC (racemic) |  | 2 | 2 | 0.25 |  |  |  | 2 | 12.5 | 4 | 4 | 2 |  |  | 4 |  | 
CN1CCCCC1CCn1cnc2ccccc21 (racemic) |  | 1 | 1 | 0.5 |  |  | >64 | 2 | < 0.195 |  |  | < 0.0156 | >128 | >128 |  | >128 | 
